According to publication PMC3947009 (ACS Chemical Biology, 2013):
Several values for one entry are separate records, joined by “and”; a condition that tells them apart may be missing. Equal values may be shown once.

Biological target: GluA2 LBD (S1S2J, rat GluA2-flop subunit, N754S) (Rattus norvegicus, UniProt P19491, DEL528-650/N775S/S652T/V651G)
Assay type: biochemical
How it was run: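 Trypsin-detagged LBD (residues N392-K506/P632-S775, GT linker) from E. coli Origami B(DE3), purified by ion exchange and sizing. Protein 0.017–0.1 mM in 10 mM glutamate, 25 mM NaCl, 25 mM Tris-Cl pH 7, with modulator from DMSO (1 µL per 30 µL); kept at 4 °C; synchrotron SAXS. Dimer fraction fit with monomer/dimer form factors (1FTJ); EC50 from dimerization curves; constants from simultaneous one- or two-site equilibrium fits.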

SMILES | EC50 [µM] | Kd | fold lower EC50 for dimerization than HFMZ (CYTZ vs HFMZ) [×] | fold lower EC50 for dimerization than TCMZ (CYTZ vs TCMZ) [×]
NS(=O)(=O)c1cc2c(cc1Cl)NC(C1CC3C=CC1C3)NS2(=O)=O (centres unmarked) [CYTZ, cyclothiazide] | 100 to 200 | ~5 µM | 20 | 10
NS(=O)(=O)c1cc2c(cc1C(F)(F)F)NCNS2(=O)=O [HFMZ, hydroflumethiazide] | 2000 to 5000 | ~5 µM |  | 
NS(=O)(=O)c1cc2c(cc1Cl)NC(C(Cl)Cl)NS2(=O)=O (centres unmarked) [TCMZ, trichlormethiazide] | 1000 to 2000 | 46.8 µM and ~50 µM |  | 
